The results in this text go back to ChEMBL document CHEMBL1122203, “Potential tumor- or organ-imaging agents. 23. Sterol esters of iopanoic acid” (J Med Chem, 1982).

Molecules are shown by their SMILES.

Data set [1] can be described thus: Percent lipid extracted at 24 hr from liver using CHCl3/CH3OH. The format is ADME, tissue-based. In a few lines: (§1)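 Same iv dosing of radioiodinated ester in Tween to female Sprague-Dawley rats. At 0.5 or 24 h, plasma, adrenal cortex and liver were extracted with CHCl3/CH3OH. Radioactivity in the lipid extract was counted and reported as percent of tissue radioactivity extractable, ± SE.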

The subject of data set [2] is Rattus norvegicus. The experiment in a line: Evaluated for distribution at 24 hours after intravenous administration in thyroid of female Sprague Dawley rats. Particulars: in vivo. Type of data set: ADME, organism-based, Thyroid gland. The method in brief: (§2)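 Radioiodinated compound solubilized in Tween (2–3% clear solution) and given intravenously to adult female Sprague-Dawley rats, 200–250 g; 5–30 µCi per animal, 4–5 rats per group. Killed by exsanguination under ether anesthesia; organs blotted, adrenal cortex dissected from medulla, weighed samples gamma-counted (84% efficiency). Expressed as percent administered dose per gram tissue ± SEM.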

The test system of data set [3] is Rattus norvegicus. Put plainly: Evaluated for distribution at 0.5 hr after intravenous administration in adrenal cortex of female Sprague Dawley rats. Type of data set: ADME, organism-based. Particulars: in vivo. In a few lines:
as §2

Data set [4] is described as follows: Percent parent compound extracted at 0.5 hr from adrenal cortex using CHCl3/CH3OH. Type of data set: ADME, tissue-based. The method in brief: (§3)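 Lipid extracts from plasma, adrenal cortex and liver taken at 0.5 or 24 h after iv dosing were run on TLC beside unlabeled ester reference (iodine vapor). Eluents were petroleum ether/diethyl ether 7:2 for the cholesteryl ester and benzene/ethyl acetate 9:1 for the others, developed 14.5 cm. Plates were cut into 1-cm strips and counted; parent given as percent of extractable radioactivity.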

The test system of data set [5] is Rattus norvegicus. The experiment in a line: Evaluated for distribution at 24 hours after intravenous administration in ovary of female Sprague Dawley rats. The format is ADME, organism-based, Female gonad. Particulars: in vivo. The method in brief:
as §2

The nature of data set [6]: Percent lipid extracted at 24 hours from plasma using CHCl3/CH3OH. Type of data set: ADME, cell-free. The method in brief: as §1
Data set [7] in a line: Percent lipid extracted at 24 hours from adrenal cortex using CHCl3/CH3OH. The format is ADME, tissue-based. The method in brief: as §1
A short description of data set [8]: Percent parent compound extracted at 24 hours from adrenal cortex using CHCl3/CH3OH. Type of data set: ADME, tissue-based. In a few lines:
as §3

The test system of data set [9] is Rattus norvegicus. Put plainly: Evaluated for distribution at 0.5 hr after intravenous administration in blood of female Sprague Dawley rats. The format is ADME, organism-based. Particulars: in vivo. In a few lines:
as §2

A short description of data set [10]: Percent parent compound extracted at 24 hours from liver using CHCl3/CH3OH. The format is ADME, tissue-based. In a few lines:
as §3

A short description of data set [11]: Percent lipid extracted at 0.5 hr from […] using CHCl3/CH3OH. The format is ADME, cell-free. The method in brief:
as §1

The nature of data set [12]: Percent parent compound extracted at 0.5 hr from liver using CHCl3/CH3OH. Type of data set: ADME, tissue-based. In a few lines: as §3
A short description of data set [13]: Percent parent compound extracted at 24 hours from plasma using CHCl3/CH3OH. Particulars: read-out: Extracted. Type of data set: ADME, cell-free. The method in brief: as §3
Data set [14] can be described thus: Percent lipid extracted at 0.5 hr from liver using CHCl3/CH3OH. The format is ADME, tissue-based. In a few lines: as §1
Data set [15] has as its system Rattus norvegicus. The experiment in a line: Evaluated for distribution at 24 hours after intravenous administration in liver of female Sprague Dawley rats. The format is ADME, organism-based. Particulars: in vivo. In a few lines:
as §2

The subject of data set [16] is Rattus norvegicus. The experiment in a line: Evaluated for distribution at 0.5 hr after intravenous administration in liver of female Sprague Dawley rats. The format is ADME, organism-based. Particulars: in vivo. The method in brief:
as §2

Data set [17] deals with Rattus norvegicus. Put plainly: Evaluated for distribution at 0.5 hr after intravenous administration in thyroid of female Sprague Dawley rats. The format is ADME, organism-based, Thyroid gland. Conditions: in vivo. The method in brief: as §2
Data set [18] has as its system Rattus norvegicus. The experiment in a line: Evaluated for distribution at 0.5 hr after intravenous administration in ovary of female Sprague Dawley rats. Type of data set: ADME, organism-based, Female gonad. Particulars: in vivo. In a few lines:
as §2

In data set [19] the test system is Rattus norvegicus. Put plainly: Evaluated for distribution at 24 hours after intravenous administration in blood of female Sprague Dawley rats. The format is ADME, organism-based. Particulars: in vivo. In a few lines: as §2
Data set [20] can be described thus: Percent parent compound extracted at 0.5 hr from plasma using CHCl3/CH3OH. Type of data set: ADME, cell-free. Conditions: read-out: Extracted. In a few lines: as §3
The test system of data set [21] is Rattus norvegicus. Put plainly: Evaluated for distribution at 24 hours after intravenous administration in adrenal cortex of female Sprague Dawley rats. Type of data set: ADME, organism-based. Conditions: in vivo. The method in brief: as §2
Data set [22] in a line: Percent lipid extracted at 0.5 hr from adrenal […] using CHCl3/CH3OH. The format is ADME, tissue-based. In a few lines: as §1

With `CCC(Cc1c(I)cc(I)c(N)c1I)C(=O)OC1CCC2(C)C(=CCC3C2CCC2(C)C(C(C)=O)CCC32)C1` (stereo unspecified), the Extracted in data set [1] turned out to be 76.1%; in [4] it was 92.1%; in [6] it was 60%; in data set [7], 87.3%; in data set [8], 68.2%; in data set [10] it was 69.1%. For the same compound, the Extracted in data set [11] is recorded as 86.7%; in data set [12] it was 89.2%; in data set [14], 87.6%; in data set [22] it was 89.5%. The Distribution is given as 156.7% in [2]; 23.083% in data set [3]; 1.085% in data set [5]; 1.727% in data set [9]; 0.386% in data set [15]; 5.214% in data set [16]. For the same compound, the Distribution in data set [17] is on record as 0.945%; in data set [18] it was 2.126%; in [19], 0.039%; in data set [21] it was 4.256%. Besides, the remaining at 24 h in [13] was determined as 44.6%. Moreover, the remaining at 0.5 h in data set [20] worked out at 91.9%.

As for `CCC(Cc1c(I)cc(I)c(N)c1I)C(=O)OC1CCC2(C)C(=CCC3C4CCC(=O)C4(C)CCC32)C1` (stereo unspecified), the Extracted stood at 61.8% in data set [1]; 83.4% in data set [4]; 64.2% in [6]; 83.4% in [7]; 16.8% in [8]; 42.5% in data set [10]. In addition, the Extracted in [11] came out at 63.1%; in data set [12], 61.8%; in data set [14], 81.5%; in data set [22], 85.5%. The Distribution came to 143.74% in [2]; 15.38% in data set [3]; 1.205% in [5]; 1.275% in data set [9]; 0.108% in [15]; 3.612% in data set [16]. The Distribution in data set [17] came to 1.392%; in data set [18], 1.886%; in data set [19], 0.085%; in [21] it was 3.958%. For the same compound, in data set [13], the remaining at 24 h is 38%. Moreover, in data set [20], the remaining at 0.5 h came out at 64.2%.

Take `CCC(Cc1c(I)cc(I)c(N)c1I)C(=O)OC1CCC2(C)C(=CCC3C2CCC2(C)C(C(C)CCCC(C)C)CCC32)C1` (stereo unspecified): the Extracted in data set [1] was 91.2%; in [4], 96.9%; in [6], 85.8%; in data set [7], 92.1%; in data set [8] it was 96.9%; in data set [10], 97.8%. The Extracted in [11] turned out to be 83.4%; in [12], 97.8%; in data set [14], 87.2%; in data set [22], 83.1%. In addition, the Distribution was 3.571% in data set [2]; 4.9% in data set [3]; 24.542% in data set [5]; 5.191% in data set [9]; 6.59% in [15]; 4.035% in data set [16]. For the same compound, the Distribution in [17] is reported as 0.868%; in data set [18], 5.161%; in data set [19] it was 0.696%; in data set [21] it was 11.029%. In [13], the remaining at 24 h came to 96.1%. In addition, the remaining at 0.5 h in [20] was found to be 96%.
